In ChEMBL document CHEMBL5137016, “Turning Nonselective Inhibitors of Type I Protein Arginine Methyltransferases into Potent and Selective Inhibitors of Protein Arginine Methyltransferase 4 through a Deconstruction-Reconstruction and Fragment-Growing Approach” (J Med Chem, 2022):
The source made the active and inactive calls. The calls are words filed in the database; no cut-off is given here.

How the values were obtained:
[1] = Apparent permeability of the compound in phosphate buffer at pH 7.4 measured after 24 hrs by PAMPA assay; assay type: ADME; details: pH 7.4, 24 h
HEK-293T = test: Cytotoxicity against human HEK293T cells assessed as cell viability at 10 to 100 uM incubated for 24 to 72 hrs by MTT assay; assay type: toxicity, cell-based; details: dose lower 10 µM, time lower 24 hrs, dose upper 100 µM, time upper 72 hrs
Summary of the method: (§1)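 HEK293T cells grown in DMEM with 10% FBS, penicillin/streptomycin and 2 mM glutamine at 37 °C, 5% CO2; seeded at 5 × 10^4 cells/mL, exposed 24 or 72 h to 10, 50 or 100 μM in 0.2% DMSO; MTT formazan dissolved in DMSO, read at 550 nm minus 620 nm; quadruplicate; percent of 0.2% DMSO control.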

[2] = Cytotoxicity against human HEK293T cells assessed as cell viability at 10 to 100 uM measured after 72 hrs by MTT assay; assay type: toxicity, cell-based, HEK-293T; details: dose 10-100 µM, read-out: Activity; summary of the method: as §1
MCF7 [3] = test: Antiproliferative activity against human MCF7 cells assessed as reduction in cell viability at 50 uM incubated up to 8 days by cell titer-glo assay; assay type: functional, cell-based; details: time <= 8.0 day
Summary of the method: (§2)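 MCF7 seeded at 1000 cells/well in 96-well plates; proliferation read at days 0, 2, 4, 6 and 8 with medium changed at day 4; viability measured by CellTiter-Glo luminescence.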

MCF7 [4] = test: Antiproliferative activity against human MCF7 cells assessed as reduction in cell viability at 10 uM incubated up to 8 days by cell titer-glo assay; assay type: functional, cell-based; details: time <= 8.0 day; summary of the method: as §2
[5] = Toxicity in human HEK293T cells assessed as cell death at >10 uM measured after 24 hrs; details: hek-293t
[6] = target: T1, Histone-arginine methyltransferase CARM1 (Homo sapiens) (UniProt Q86X55); test: Binding affinity to full length recombinant PRMT4 (unknown origin) assessed as binding constant (Kon) by surface plasmon resonance analysis
T1 sequence (whole entry): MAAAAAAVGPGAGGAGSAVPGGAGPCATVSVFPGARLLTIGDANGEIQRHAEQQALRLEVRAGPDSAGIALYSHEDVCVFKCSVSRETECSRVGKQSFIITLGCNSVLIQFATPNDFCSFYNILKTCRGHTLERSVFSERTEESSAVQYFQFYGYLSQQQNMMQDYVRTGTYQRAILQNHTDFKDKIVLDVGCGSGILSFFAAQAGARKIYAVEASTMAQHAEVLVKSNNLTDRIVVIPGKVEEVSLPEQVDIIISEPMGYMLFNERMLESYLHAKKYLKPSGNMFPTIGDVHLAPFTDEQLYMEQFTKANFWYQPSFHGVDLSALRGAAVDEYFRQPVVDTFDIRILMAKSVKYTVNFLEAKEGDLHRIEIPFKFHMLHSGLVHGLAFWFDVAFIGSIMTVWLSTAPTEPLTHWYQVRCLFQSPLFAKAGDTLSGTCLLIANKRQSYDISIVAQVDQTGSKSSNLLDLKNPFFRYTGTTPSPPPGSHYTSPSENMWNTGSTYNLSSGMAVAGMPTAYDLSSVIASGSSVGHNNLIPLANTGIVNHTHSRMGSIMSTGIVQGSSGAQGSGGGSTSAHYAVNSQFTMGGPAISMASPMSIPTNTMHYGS
Summary of the method: (§3)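 Full-length recombinant PRMT4 was amine-coupled to a CM5 chip at 50 μg/mL in 10 mM acetate pH 4.5, to 4.6 kRU, with an empty reference cell. The running buffer was PBS pH 7.4 with 0.05% Tween-20 and 2% DMSO. Compounds ran as 12 serial dilutions from 640 to 10 nM at 25 °C and 30 μL/min, with 90 s association and 90 s dissociation. Data were solvent-corrected and double-referenced, and KD was taken as koff/kon.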

Homo sapiens = species: Homo sapiens; test: Selectivity index, ratio of IC50 for inhibition of human full length recombinant GST-tagged PRMT6 (2 to 375 residues) using GST-GAR as substrate to IC50 for inhibition of human full length recombinant GST-tagged PRMT4 (2 to 608 residues) using histone H3 as substrate
Summary of the method: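 Radioisotope filter-binding assay: PRMT6 used 5 μM GST-GAR and PRMT4 used 5 μM histone H3, in pH 8.5 Tris buffer with 1% DMSO. Compound was preincubated 20 min at room temperature, then 1 μM 3H-SAM was added for 60 min at 30 °C, with scintillation read-out. […] Index = IC50(PRMT6)/IC50(PRMT4), rounded to integer.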

[7] = target: T1, Histone-arginine methyltransferase CARM1 (Homo sapiens); test: Binding affinity to full length recombinant PRMT4 (unknown origin) assessed as binding constant (Koff) by surface plasmon resonance analysis; summary of the method: as §3
[8] = target: T1, Histone-arginine methyltransferase CARM1 (Homo sapiens); test: Binding affinity to full length recombinant PRMT4 (unknown origin) assessed as in vitro residence time by surface plasmon resonance analysis; summary of the method: as §3
[9] = target: T2, Histone-arginine methyltransferase CARM1 (Homo sapiens, UniProt Q86X55); test: Inhibition of PRMT4 (unknown origin)
T2 sequence (Q86X55 whole entry): T1 sequence (whole entry)

Row | SMILES | permeability [1] | Activity (HEK-293T) | viability at 72 h, up to 100 µM [2] [%] | K [6] | also measured
1 | COC(=O)c1cc(O)c2cc(NC(=O)NCCCCNC(=N)NC/C=C/[C@H]3O[C@@H](n4cnc5c(N)ncnc54)[C@H](O)[C@@H]3O)ccc2c1 | Impermeable | Non-Toxic | 80 |  | Activity (MCF7 [3]): Active
2 | CNCCN1CCC(c2cc(CN(C)C(=O)c3cccc(Oc4ccccc4)c3)ccn2)CC1 |  |  |  |  | Activity (MCF7 [4]): Active; Activity [5]: Toxic
3 | COC(=O)c1cc(O)c2cc(NC(=O)NCCCCCCCNC(=N)NC[C@H]3O[C@@H](n4cnc5c(N)ncnc54)[C@H](O)[C@@H]3O)ccc2c1 |  |  |  | 2.58 10^4/Ms | 
4 | COC(=O)c1cc(O)c2cc(NC(=O)NCCCCCNC(=N)NC[C@H]3O[C@@H](n4cnc5c(N)ncnc54)[C@H](O)[C@@H]3O)ccc2c1 |  |  |  | 3.49 10^4/Ms | Selectivity Index (Homo sapiens): > 238
5 | COC(=O)c1cc(O)c2cc(NC(=O)NCCCCNC(=N)NCCC[C@H]3O[C@@H](n4cnc5c(N)ncnc54)[C@H](O)[C@@H]3O)ccc2c1 | Impermeable | Non-Toxic | 80 | 0.25 10^6/Ms | 
6 | C[S+](CCC(N)C(=O)O)C[C@H]1O[C@@H](n2cnc3c(N)ncnc32)[C@H](O)[C@@H]1O (single isomer, unassigned) |  |  |  | 2.9 10^5/Ms | K [7]: 0.003 s⁻¹; TIME [8]: 0.0926 h
7 | COC(=O)c1cc(O)c2cc(NC(=O)NCCCCNC(=N)NCC[C@H]3O[C@@H](n4cnc5c(N)ncnc54)[C@H](O)[C@@H]3O)ccc2c1 | Impermeable | Non-Toxic | 80 | 2.7 10^6/Ms | 
8 | COc1ccc(CCNC(=O)[C@@H](N)CC[C@H](CNCc2ccccc2)C[C@H]2O[C@@H](n3cnc4c(N)ncnc43)[C@H](O)[C@@H]2O)cc1 |  |  |  |  | IC50 [9]: 1900 nM
